Experiments:
Format in all cases: functional
Candida albicans [1] = assay: Antifungal activity against Candida albicans 10231 at 100 uM after 24hrs relative to amphotericin B
In short: (§1)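 Broth microdilution in RPMI-1640. Peptides come from DMSO stocks, final DMSO ≤2%, at final 200 and 100 μM. Inoculum is 1–5 × 10^3 CFU/mL from strains grown 24 h at 35 °C on Sabouraud-chloramphenicol agar. […] Growth control carries matched DMSO; amphotericin B defines 100% inhibition. Run in duplicate.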

Candida tropicalis [2] = assay: Antifungal activity against Candida tropicalis C 131 at 200 uM after 24 hrs relative to amphotericin B; in short: as §1
Candida tropicalis [3] = assay: Antifungal activity against Candida tropicalis C 131 at 100 uM after 24 hrs relative to amphotericin B; in short: as §1
Cryptococcus neoformans [4] = assay: Antifungal activity against Cryptococcus neoformans ATCC 32264 at 25 uM after 48 hrs relative to amphotericin B; conditions: ATCC 32264, 48 h
In short: (§2)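 Microplate assay in RPMI-1640 with DMSO-dissolved peptide, final DMSO ≤2%. Inoculum is 1–5 × 10^3 CFU/mL from slants grown 24 h at 35 °C. Plates are held 48 h at 35 °C in a moist, dark chamber and read at OD405. Inhibition is taken against a DMSO-matched growth control after sterility-well subtraction; amphotericin B is set as 100%. Duplicate determinations.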

Cryptococcus neoformans [5] = assay: Antifungal activity against Cryptococcus neoformans ATCC 32264 at 12.5 uM after 48 hrs relative to amphotericin B; conditions: ATCC 32264, 48 h; in short: as §2
Cryptococcus neoformans [6] = assay: Antifungal activity against Cryptococcus neoformans ATCC 32264 at 6.25 uM after 48 hrs relative to amphotericin B; conditions: ATCC 32264, 48 h; in short: as §2
Cryptococcus neoformans [7] = assay: Antifungal activity against Cryptococcus neoformans ATCC 32264 at 3.25 uM after 48 hrs relative to amphotericin B; conditions: ATCC 32264, 48 h; in short: as §2
Cryptococcus neoformans [8] = assay: Antifungal activity against Cryptococcus neoformans ATCC 32264 at 1.62 uM after 48 hrs relative to amphotericin B; conditions: ATCC 32264, 48 h; in short: as §2
Cryptococcus neoformans [9] = assay: Antifungal activity against Cryptococcus neoformans ATCC 32264 at 0.81uM after 48 hrs relative to amphotericin B; conditions: ATCC 32264, 48 h; in short: as §2
Cryptococcus neoformans [10] = assay: Antifungal activity against Cryptococcus neoformans ATCC 32264 at 0.40 uM after 48 hrs relative to amphotericin B; conditions: ATCC 32264, 48 h; in short: as §2
Cryptococcus neoformans [11] = assay: Antifungal activity against Cryptococcus neoformans ATCC 32264 at 200 uM after 48 hrs relative to amphotericin B; conditions: ATCC 32264, 48 h; in short: as §2
Cryptococcus neoformans [12] = assay: Antifungal activity against Cryptococcus neoformans ATCC 32264 at 100 uM after 48 hrs relative to amphotericin B; conditions: ATCC 32264, 48 h; in short: as §2
Candida albicans [13] = assay: Antifungal activity against Candida albicans 10231 at 200 uM after 24 hrs relative to amphotericin B; in short: as §1
Cryptococcus neoformans [14] = assay: Antifungal activity against Cryptococcus neoformans ATCC 32264 at 50 uM after 48 hrs relative to amphotericin B; conditions: ATCC 32264, 48 h; in short: as §2

Substance	inhibition at 100 µM (Candida albicans [1]) [%]	inhibition at 200 µM (Candida tropicalis [2]) [%]	inhibition at 100 µM (Candida tropicalis [3]) [%]	inhibition at 25 µM (Cryptococcus neoformans [4]) [%]	inhibition at 12.5 µM (Cryptococcus neoformans [5]) [%]	inhibition at 6.25 µM (Cryptococcus neoformans [6]) [%]	inhibition at 3.25 µM (Cryptococcus neoformans [7]) [%]	inhibition at 1.62 µM (Cryptococcus neoformans [8]) [%]	inhibition at 0.81 µM (Cryptococcus neoformans [9]) [%]	inhibition at 0.4 µM (Cryptococcus neoformans [10]) [%]	inhibition at 200 µM (Cryptococcus neoformans [11]) [%]	inhibition at 100 µM (Cryptococcus neoformans [12]) [%]	inhibition at 200 µM (Candida albicans [13]) [%]	inhibition at 50 µM (Cryptococcus neoformans [14]) [%]
H-HFKWGKFV-NH2	0	22	0	0	0	0	0	0	0	0	97	38	72	
H-HFKWGKYV-NH2	0	0	0	49	40	31	36	33	31	26	83	50	15	50
H-HFRWGKFV-NH2	5	19	9	2	0	0	0	0	0	0	77	15	61	15
H-HFRWGKPV-NH2	0	0	0	0	0	0	0	0	0	0	24	9	0	0
H-HFRWGKYV-NH2	0	21	0	41	28	24	10	6	0	0	99	58	43	56
H-HFRWGRFV-NH2	1	64	1	26	26	18	12	11	10	7	94	72	80	67
H-HYKWGKFV-NH2	0	1	0	38	34	0	0	0	0	0	41	25	0	43
H-HYKWGKYV-NH2	0	3	0	22	19	10					63	42	0	39
H-HYKWGRFV-NH2	0	23	0			19	17	21	2	0	89	47	11	
H-HYRWGKFV-NH2	0	1	0	24	21	16	16	5	0	0	35	21	10	37

Reference: ChEMBL document CHEMBL1149892, “Structure-antifungal activity relationship of His-Phe-Arg-Trp-Gly-Lys-Pro-Val-NH2 and analogues” (2008)
